How the values were obtained:
[1] = Stability at 120 degC after 1 hr; assay type: physicochemical; details: for remaining at 1 h: read-out: Stability
Method in brief: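 Prodrugs at 0.5% in 0.5% HPMC/5% dextrose, pH 6.7, in closed vials, autoclaved at 120 °C for 1 h. After cooling, percent remaining was assessed by reverse-phase HPLC with diode-array and ELSD detection.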

[2] = Stability in Dutch-belted rabbit eye assessed as hydrolysis rate; assay type: ADME, tissue-based, Oryctolagus cuniculus
Method in brief: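 Two Dutch-Belted rabbit eyeballs were homogenized in 1× RIPA buffer. Prodrug (from 1 mg/mL DMSO stock) was added to a final 5 µg/mL and kept at 37 °C, sampled at 0, 0.25, 1, 2 and 6 h. Controls were prodrug in RIPA buffer for 120 min at 37 °C. Supernatants were analyzed by LC/MS/MS for prodrug and released parent phenol.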

[3] = target: Vascular endothelial growth factor receptor 2 (Homo sapiens, UniProt P35968); test: Inhibition of VEGFR2
Mus musculus [4] = test: Inhibition of FAK-Y861 phosphorylation in mouse at 5 mg/kg
[5] = Antiproliferative activity against VEGF-stimulated human RMVEC cells after 48 hrs; assay type: functional, cell-based
Method in brief: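 Human retinal microvascular endothelial cells (~1.5 × 10³/well) were made quiescent for ~48 h in growth-factor-free medium with 10% FBS. Cells were pretreated ~60 min with compound (5–0.00229 or 2–0.00195 µM) in medium with 10% FBS and 50 µg/mL heparin. VEGF 50 ng/mL was added for 48 h at 37 °C/5% CO₂. XTT read at 492/690 nm; IC50 by nonlinear regression.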

Mus musculus [6] = test: Reduction of VEGF-induced retinal leak in BALB/c mouse administered topically at 137 nM q.d; assay type: functional; parameters: scale not given: the % may be the effect or the level left
[7] = AUC (0 to 24 hrs) in C57BL/6 mouse cornea at 137 nM instilled per eye; assay type: ADME, organism-based; parameters: dose 137 nM, time < 24 hr, route ophthalmic; details: topical or ocular, 137 nM per eye
Method in brief: (§1)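 One 10 µL topical drop per eye (70 µg, 137 nmol; 0.7% w/v in 27% w/v PL90G aqueous formulation) to 20 male C57BL/6 mice. Composite sampling, N = 4 per time point at 0.5, 1, 3, 7 and 24 h. Cornea, retina and choroid/sclera eye cup were dissected and plasma taken at euthanasia. LC/MS/MS quantitation; Tmax and Cmax from measured levels; AUC by linear trapezoidal rule on mean data.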

[8] = AUC (0 to 24 hrs) in C57BL/6 mouse retina at 137 nM instilled per eye; assay type: ADME, organism-based; parameters: time < 24 hr, dose 137 nM, route ophthalmic; details: topical or ocular, 137 nM per eye; method in brief: as §1
[9] = Cmax in C57BL/6 mouse cornea at 137 nM instilled per eye; assay type: ADME, organism-based; parameters: dose 137 nM, route ophthalmic; details: topical or ocular, 137 nM per eye; method in brief: as §1
[10] = Tmax in C57BL/6 mouse cornea at 137 nM instilled per eye; assay type: ADME, organism-based; details: topical or ocular, 137 nM per eye; method in brief: as §1
Mus musculus [11] = test: Reduction of VEGF-induced retinal leak in BALB/c mouse administered topically at 137 nM thrice a day; assay type: functional; parameters: scale not given: the % may be the effect or the level left
[12] = Cmax in C57BL/6 mouse choroid/sclera at 137 nM instilled per eye; assay type: ADME, organism-based; parameters: dose 137 nM, route ophthalmic; details: topical or ocular, 137 nM per eye; method in brief: as §1
[13] = Cmax in C57BL/6 mouse plasma at 137 nM instilled per eye; assay type: ADME, organism-based; parameters: dose 137 nM, route ophthalmic; details: topical or ocular, 137 nM per eye; method in brief: as §1
[14] = target: Proto-oncogene tyrosine-protein kinase Src (Homo sapiens, UniProt P12931); test: Inhibition of Src
[15] = Tmax in C57BL/6 mouse plasma at 137 nM instilled per eye; assay type: ADME, organism-based; details: topical or ocular, 137 nM per eye; method in brief: as §1
[16] = Tmax in C57BL/6 mouse retina at 137 nM instilled per eye; assay type: ADME, organism-based; details: topical or ocular, 137 nM per eye; method in brief: as §1
[17] = Cmax in C57BL/6 mouse retina at 137 nM instilled per eye; assay type: ADME, organism-based; parameters: dose 137 nM, route ophthalmic; details: topical or ocular, 137 nM per eye; method in brief: as §1
[18] = AUC (0 to 24 hrs) in C57BL/6 mouse choroid/sclera at 137 nM instilled per eye; assay type: ADME, organism-based; parameters: time < 24 hr, dose 137 nM, route ophthalmic; details: topical or ocular, 137 nM per eye; method in brief: as §1
[19] = Half life in C57BL/6 mouse administered topically at 0.7% w/v thrice a day; assay type: ADME, organism-based; details: in vivo, topical or ocular
[20] = Tmax in C57BL/6 mouse choroid/sclera at 137 nM instilled per eye; assay type: ADME, organism-based; details: topical or ocular, 137 nM per eye; method in brief: as §1
[21] = target: Tyrosine-protein kinase Yes (Homo sapiens, UniProt P07947); test: Inhibition of YES
Sequence of Tyrosine-protein kinase Yes (P07947 whole entry): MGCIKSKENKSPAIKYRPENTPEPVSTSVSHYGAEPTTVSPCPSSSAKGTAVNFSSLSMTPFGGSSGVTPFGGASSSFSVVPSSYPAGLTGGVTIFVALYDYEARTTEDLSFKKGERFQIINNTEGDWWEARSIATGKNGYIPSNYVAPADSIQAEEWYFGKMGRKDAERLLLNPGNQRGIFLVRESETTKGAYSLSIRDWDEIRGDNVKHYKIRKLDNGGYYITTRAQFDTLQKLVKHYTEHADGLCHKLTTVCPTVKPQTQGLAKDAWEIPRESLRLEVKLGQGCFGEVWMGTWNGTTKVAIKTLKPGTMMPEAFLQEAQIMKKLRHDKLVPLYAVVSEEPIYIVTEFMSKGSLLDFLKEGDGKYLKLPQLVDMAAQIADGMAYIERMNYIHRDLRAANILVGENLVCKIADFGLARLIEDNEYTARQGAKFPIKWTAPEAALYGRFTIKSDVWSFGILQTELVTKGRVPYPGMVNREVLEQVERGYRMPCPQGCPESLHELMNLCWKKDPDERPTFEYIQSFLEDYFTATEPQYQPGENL

Sequence of Vascular endothelial growth factor receptor 2 (P35968 whole entry): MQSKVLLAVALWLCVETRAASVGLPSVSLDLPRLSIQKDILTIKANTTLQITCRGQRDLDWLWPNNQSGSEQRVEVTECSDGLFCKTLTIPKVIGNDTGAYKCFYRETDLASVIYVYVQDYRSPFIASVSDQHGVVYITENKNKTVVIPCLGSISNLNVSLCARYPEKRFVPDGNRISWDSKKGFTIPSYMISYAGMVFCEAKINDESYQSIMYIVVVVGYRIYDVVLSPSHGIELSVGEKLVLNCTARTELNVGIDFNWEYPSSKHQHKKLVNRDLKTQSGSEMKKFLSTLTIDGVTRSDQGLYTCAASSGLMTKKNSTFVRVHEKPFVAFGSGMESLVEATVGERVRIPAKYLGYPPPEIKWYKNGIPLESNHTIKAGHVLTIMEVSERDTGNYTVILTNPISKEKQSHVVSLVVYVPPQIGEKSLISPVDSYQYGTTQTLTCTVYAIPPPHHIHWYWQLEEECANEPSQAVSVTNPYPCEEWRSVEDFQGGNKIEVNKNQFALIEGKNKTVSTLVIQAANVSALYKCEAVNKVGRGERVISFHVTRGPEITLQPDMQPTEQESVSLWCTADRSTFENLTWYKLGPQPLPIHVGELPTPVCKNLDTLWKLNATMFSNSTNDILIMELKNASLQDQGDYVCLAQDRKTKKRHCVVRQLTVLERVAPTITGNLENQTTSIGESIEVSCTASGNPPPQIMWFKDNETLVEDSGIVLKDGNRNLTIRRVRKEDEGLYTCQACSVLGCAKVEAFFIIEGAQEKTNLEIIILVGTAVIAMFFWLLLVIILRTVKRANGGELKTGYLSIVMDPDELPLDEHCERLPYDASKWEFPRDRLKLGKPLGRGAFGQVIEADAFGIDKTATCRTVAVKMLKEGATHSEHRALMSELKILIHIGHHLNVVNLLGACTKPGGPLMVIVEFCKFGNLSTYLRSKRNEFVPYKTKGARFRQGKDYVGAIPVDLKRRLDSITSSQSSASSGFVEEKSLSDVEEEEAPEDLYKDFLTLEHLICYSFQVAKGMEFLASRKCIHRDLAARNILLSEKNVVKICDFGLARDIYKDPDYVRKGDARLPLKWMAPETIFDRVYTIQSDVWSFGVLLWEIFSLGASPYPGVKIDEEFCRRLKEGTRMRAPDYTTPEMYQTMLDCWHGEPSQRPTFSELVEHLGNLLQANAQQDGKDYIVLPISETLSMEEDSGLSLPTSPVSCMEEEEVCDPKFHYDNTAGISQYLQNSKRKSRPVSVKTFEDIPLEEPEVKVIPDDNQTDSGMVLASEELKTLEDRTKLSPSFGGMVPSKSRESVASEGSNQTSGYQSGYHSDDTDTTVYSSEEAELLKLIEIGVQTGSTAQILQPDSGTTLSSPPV
Sequence of Proto-oncogene tyrosine-protein kinase Src (P12931 2-536 limits assumed): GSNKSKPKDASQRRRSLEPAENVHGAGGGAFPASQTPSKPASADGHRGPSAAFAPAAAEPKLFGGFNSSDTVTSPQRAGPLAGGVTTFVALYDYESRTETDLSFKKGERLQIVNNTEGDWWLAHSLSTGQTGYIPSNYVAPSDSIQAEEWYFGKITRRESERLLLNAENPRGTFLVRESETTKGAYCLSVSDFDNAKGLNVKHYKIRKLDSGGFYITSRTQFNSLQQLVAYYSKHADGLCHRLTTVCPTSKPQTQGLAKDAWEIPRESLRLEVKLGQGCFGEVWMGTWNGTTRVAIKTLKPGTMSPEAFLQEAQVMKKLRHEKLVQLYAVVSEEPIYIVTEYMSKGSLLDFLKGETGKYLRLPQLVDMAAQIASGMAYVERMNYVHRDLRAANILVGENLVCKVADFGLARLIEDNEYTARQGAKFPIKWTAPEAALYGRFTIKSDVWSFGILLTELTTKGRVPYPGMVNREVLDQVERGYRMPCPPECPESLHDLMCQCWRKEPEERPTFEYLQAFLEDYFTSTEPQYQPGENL

`Cc1cc(-c2cc(OP(=O)(O)O)ccc2Cl)cc2nnc(Nc3ccc(OCCN4CCCC4)cc3)nc12` showed a remaining at 1 h [1] of less than 20%.

Work on `Cc1cc(-c2cc(OC(=O)c3cccnc3)ccc2Cl)cc2nnc(Nc3ccc(OCCN4CCCC4)cc3)nc12` yielded a remaining at 1 h [1] of 50%.

With `Cc1cc(-c2cc(OC(=O)c3ccc(CN4CCOCC4)cc3)ccc2Cl)cc2nnc(Nc3ccc(OCCN4CCCC4)cc3)nc12` the remaining at 1 h [1] was greater than 90%.

`Cc1cc(-c2cc(OC(=O)c3c(Cl)cccc3Cl)ccc2Cl)cc2nnc(Nc3ccc(OCCN4CCCC4)cc3)nc12` showed a remaining at 1 h [1] greater than 90% and a Stability [2] of 1.7 ng/mL/h.

For `Cc1cc(-c2cc(OC(=O)CN)ccc2Cl)cc2nnc(Nc3ccc(OCCN4CCCC4)cc3)nc12`, the remaining at 1 h [1] was less than 20%.

`Cc1cc(-c2cc(OC(=O)C(C)C)ccc2Cl)cc2nnc(Nc3ccc(OCCN4CCCC4)cc3)nc12` gave a remaining at 1 h [1] of 50%.

With `Cc1cc(-c2cc(O)ccc2Cl)cc2nnc(Nc3ccc(S(=O)(=O)C4CCNCC4)cc3)nc12` the IC50 [3] was 1.7 nM.

For `Cc1cc(-c2cc(O)ccc2Cl)cc2nnc(Nc3ccc(OCCN4CCCC4)cc3)nc12`, the inhibition in vivo at 5 mg/kg (Mus musculus [4]) was greater than 90%, the IC50 [5] was 610 nM and the Stability ([1]; 1 h) was “Stable”. For the same compound, the Activity (Mus musculus [6]) was 60%, the AUC(0-t) at 24 h, 0.137 µM [7] was 560 µg·h/mL and the AUC(0-t) at 24 h, 0.137 µM [8] was 3200 ng·h/mL. The Cmax at 0.137 µM [9] was 64 µM, the Tmax at 0.137 µM [10] was 30 min and the Activity (Mus musculus [11]) was 85%. The Cmax at 0.137 µM [12] was 23.4 µM, the Cmax at 0.137 µM [13] was 2 nM and the IC50 [14] was 1.8 nM. The Tmax at 0.137 µM [15] was 6 h, the Tmax at 0.137 µM [16] was 30 min and the Cmax at 0.137 µM [17] was 3.6 µM. For the same compound, the AUC(0-t) at 24 h, 0.137 µM [18] was 240 µg·h/mL, the half-life [19] was 30 min and the Tmax at 0.137 µM [20] was 30 min. For the same compound, the IC50 [21] was 0.3 nM and the IC50 [3] was 2.2 nM.

With `Cc1ccc(C(=O)Oc2ccc(Cl)c(-c3cc(C)c4nc(Nc5ccc(OCCN6CCCC6)cc5)nnc4c3)c2)cc1` the remaining at 1 h [1] was greater than 90%.

— ChEMBL document CHEMBL1144020, “Development of prodrug 4-chloro-3-(5-methyl-3-{[4-(2-pyrrolidin-1-ylethoxy)phenyl]amino}-1,2,4-benzotriazin-7-yl)phenyl benzoate (TG100801): a topically administered therapeutic candidate in clinical trials for the treatment of age-related macular degeneration” (J Med Chem, 2008)
